Data reported in ChEMBL document CHEMBL1145430, “Synthesis and simple 18F-labeling of 3-fluoro-5-(2-(2-(fluoromethyl)thiazol-4-yl)ethynyl)benzonitrile as a high affinity radioligand for imaging monkey brain metabotropic glutamate subtype-5 receptors with positron emission tomography” (J Med Chem, 2007).

Experiments:
[1] = target: Metabotropic glutamate receptor 5 (Rattus norvegicus, UniProt P31424); assay: Displacement of […] from mGluR5 in rat brain membrane; assay type: cell membranes
Summary of the method: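 Competition binding against [³H]MPEPy in rat whole-brain membranes (minus cerebellum and brainstem), homogenized in 50 mM Tris-HCl/saline pH 7.5, pelleted at 39 800 g. Membranes 5 mg/800 µL final. Competitor from 10 mM ethanol stock, final 0.01 nM to 1 mM. Incubated 1 h at 22 °C, filtered on PEI-soaked GF/B, washed with cold saline, scintillation counted. Three determinations.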

[2] = Stability in phosphate buffered saline at pH 7.4 after 71 mins; assay type: physicochemical; details: buffer, pH 7.4, 71 min
Summary of the method: (§1)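 The radioligand was dissolved in water, sampled at 34, 48 and 159 min, and analyzed at once by reverse-phase radio-HPLC (Novapak C-18, MeOH–H2O–Et3N 70:30:0.1, 2.0 mL/min). A second solution in 0.9% saline containing 0.15 mM phosphoric acid was sampled at 54 and 71 min and analyzed the same way.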

[3] = test system: Plasma; assay: Stability in rhesus monkey plasma at 5 uCi after 168 mins; assay type: ADME, cell-free, Macaca mulatta; details: 2.8 h
Summary of the method: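 Plasma was obtained by spinning whole monkey blood at 1800 g for 5 min. Plasma (1.0 mL) was incubated with 5 μCi radioligand at room temperature for 168 min, and a sample was analyzed by reverse-phase radio-HPLC.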

[4] = Stability in human whole blood at 2 uCi; assay type: ADME, tissue-based; details: read-out: Stability
Summary of the method: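 Radioligand (2 μCi) was added to human whole blood (2.0 mL) at 23 °C and sampled at 10-90 min. Each sample was mixed with acetonitrile spiked with carrier and with KF (0.5 M), counted and centrifuged at 10 000 g for 1 min. The supernatant was analyzed by radio-HPLC.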

[5] = Stability in aqueous solution after 159 mins; assay type: physicochemical; details: buffer, 2.65 h; summary of the method: as §1
[6] = Stability in rhesus monkey brain at 100 uCi in 37 degC after 90 mins; assay type: ADME, tissue-based, Macaca mulatta
Summary of the method: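 Monkey brain tissue (3.34 g, stored at -70 °C for 1 year) was homogenized on ice with about 100 μCi radioligand, incubated at 37 °C and sampled at 5-90 min. Samples were taken into acetonitrile spiked with carrier plus 0.5 M KF, counted and centrifuged at 10 000 g for 1 min. Supernatants went to HPLC, and pellets were counted to give recovery.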

[7] = Stability in human brain at 50 uCi in 37 degC after 3 hrs; assay type: ADME, tissue-based
Summary of the method: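 Human brain tissue (1.76 g) was homogenized in ice-cold saline (3 mL), then mixed with about 50 μCi radioligand in ethanol–water 1:1. The mixture was incubated at 37 °C and sampled at 5-180 min. Samples were taken into carrier-spiked acetonitrile plus 0.5 M KF, counted and centrifuged at 10 000 g. Supernatants went to HPLC, and pellets were counted to give recovery.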

[8] = test system: Brain; assay: Drug uptake in rhesus monkey brain at 4 mCi, iv; assay type: ADME, organism-based, Macaca mulatta; details: in vivo
Summary of the method: (§2)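 Anesthetized rhesus monkey (~10 kg; ketamine, propofol, isoflurane) given [18F] radioligand 4.0 mCi i.v. Imaged on HRRT with attenuation and scatter correction. Regional time–activity curves from MRI-coregistered regions of interest, expressed as %SUV (normalized for injected activity and body weight). Hippocampal uptake averaged over 60–120 min.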

[9] = test system: Hippocampus; assay: Drug uptake in rhesus monkey hippocampus at 4 mCi, iv after 60 to 120 mins; assay type: ADME, organism-based, Macaca mulatta; details: in vivo; summary of the method: as §2
[10] = test system: Hippocampus; assay: Drug uptake in rhesus monkey hippocampus at 4 mCi, iv in presence of 6-methyl-2-(phenylethynyl)-pyridine after 60 to 120 mins; assay type: ADME, organism-based, Macaca mulatta; details: in vivo
Summary of the method: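 Same rhesus monkey on a separate day, given blocker 5 mg/kg i.v. in saline with 10% ethanol 15 min before [18F] radioligand (3.8 mCi i.v.). HRRT PET. Regional uptake expressed as %SUV from MRI-coregistered regions of interest, averaged over 60–120 min.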

[11] = test system: Striatum; assay: Drug uptake in rhesus monkey striatum at 4 mCi, iv after 60 to 120 mins; assay type: ADME, organism-based, Macaca mulatta; details: in vivo
Summary of the method: (§3)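 Rhesus monkey (~10 kg) anesthetized with ketamine (10 mg/kg, i.m.) and propofol (5 mg/kg, i.v.), then isoflurane 1.0-4.0% in oxygen; body temperature 37-37.5 °C. Radioligand given i.v. and imaged on HRRT PET with attenuation and scatter correction. For blockade, MPEP/MTEP (5 mg/kg, i.v., in saline with 10% ethanol) given 15 min before tracer in the same monkey. Striatal ROI expressed as %SUV (normalized to injected activity and body weight) over 60-120 min.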

[12] = test system: Striatum; assay: Drug uptake in rhesus monkey striatum at 4 mCi, iv in presence of 6-methyl-2-(phenylethynyl)-pyridine after 60 to 120 mins; assay type: ADME, organism-based, Macaca mulatta; details: in vivo; summary of the method: as §3
[13] = test system: Blood; assay: Biodistribution in rhesus monkey blood at 4 mCi, iv after180 mins; assay type: ADME, organism-based, Macaca mulatta; details: in vivo, 3 h
Summary of the method: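 Anesthetized rhesus monkey given [18F] radioligand i.v. Heparinized blood drawn at 1 min intervals to 5 min, then at 10, 25, 40, 60, 90, 120 and 180 min, and kept on ice. Centrifuged 1800 g for 1.5 min. Plasma and cells γ-counted to give the partition of radioactivity into the cellular fraction.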

Chain of Metabotropic glutamate receptor 5 (P31424 whole entry): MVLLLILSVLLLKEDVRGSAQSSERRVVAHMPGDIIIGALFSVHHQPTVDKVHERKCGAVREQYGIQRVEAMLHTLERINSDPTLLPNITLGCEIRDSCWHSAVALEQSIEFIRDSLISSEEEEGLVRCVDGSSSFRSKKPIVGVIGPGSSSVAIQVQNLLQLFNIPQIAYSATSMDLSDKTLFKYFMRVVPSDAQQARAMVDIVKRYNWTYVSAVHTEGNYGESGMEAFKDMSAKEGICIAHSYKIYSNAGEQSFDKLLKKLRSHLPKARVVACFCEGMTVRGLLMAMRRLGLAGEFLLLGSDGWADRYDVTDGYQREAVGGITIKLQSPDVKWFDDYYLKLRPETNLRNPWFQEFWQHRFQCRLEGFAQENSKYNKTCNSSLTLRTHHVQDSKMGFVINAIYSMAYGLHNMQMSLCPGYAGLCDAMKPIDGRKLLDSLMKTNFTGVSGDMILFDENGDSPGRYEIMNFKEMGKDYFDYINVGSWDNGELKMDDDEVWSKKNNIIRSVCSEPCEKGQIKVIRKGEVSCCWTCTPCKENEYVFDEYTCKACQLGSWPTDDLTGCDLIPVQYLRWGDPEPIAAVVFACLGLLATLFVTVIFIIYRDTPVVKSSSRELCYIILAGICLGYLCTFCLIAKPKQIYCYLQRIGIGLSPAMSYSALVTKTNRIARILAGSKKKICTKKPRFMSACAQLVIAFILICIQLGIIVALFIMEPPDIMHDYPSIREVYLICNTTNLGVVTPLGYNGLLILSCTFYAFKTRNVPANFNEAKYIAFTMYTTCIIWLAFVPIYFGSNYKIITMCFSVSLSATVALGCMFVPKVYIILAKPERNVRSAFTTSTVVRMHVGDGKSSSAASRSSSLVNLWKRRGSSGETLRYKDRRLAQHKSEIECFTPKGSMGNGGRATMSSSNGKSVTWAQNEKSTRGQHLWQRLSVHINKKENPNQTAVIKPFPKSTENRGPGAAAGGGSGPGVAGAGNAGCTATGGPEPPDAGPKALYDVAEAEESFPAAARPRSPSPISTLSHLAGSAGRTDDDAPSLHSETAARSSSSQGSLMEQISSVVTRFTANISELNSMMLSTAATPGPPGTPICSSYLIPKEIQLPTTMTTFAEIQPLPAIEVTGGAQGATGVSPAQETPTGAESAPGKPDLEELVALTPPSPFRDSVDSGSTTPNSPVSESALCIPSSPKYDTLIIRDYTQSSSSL

| Compound | IC50 [1] | Stability [2] | Stability [3] | remaining at 2 uCi [4] | Stability [5] | remaining at 1.5 h, 100 uCi [6] | remaining at 3 h, 50 uCi [7] | Drug uptake [8] | Drug uptake [9] | Drug uptake [10] | Drug uptake [11] | Drug uptake [12] | Drug uptake [13] |
| --- | --- | --- | --- | --- | --- | --- | --- | --- | --- | --- | --- | --- | --- |
| N#Cc1cncc(C#Cc2csc(CF)n2)c1 | 0.23 nM | – | – | – | – | – | – | – | – | – | – | – | – |
| N#Cc1cc(F)cc(C#Cc2csc(C[18F])n2)c1 | – | Stable | Stable | > 98% | Stable | 98.2% | 98.6% | 450% | 500% | 200% | 500% | 200% | 33.9% |
| N#Cc1cccc(C#Cc2csc(CF)n2)c1 | 0.06 nM | – | – | – | – | – | – | – | – | – | – | – | – |
